# From PubChem
# proCasp3 act: procaspase-3 (human) activation. P42574. recombinant procaspase-3 D3A, Ac-DEVD-pNA absorbance 405 nm. activation, % at 8.5 µM. 0.11% of 330,000 active;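 active means activation above the mean of all tested compounds plus 3 SD, cut at about 21% in these data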;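 further: 0% = DMSO alone and 100% = DMSO wells spiked with extra 5 µM PC-3 D3A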
# Target sequence (P42574 whole entry D9A/D28A/D175A): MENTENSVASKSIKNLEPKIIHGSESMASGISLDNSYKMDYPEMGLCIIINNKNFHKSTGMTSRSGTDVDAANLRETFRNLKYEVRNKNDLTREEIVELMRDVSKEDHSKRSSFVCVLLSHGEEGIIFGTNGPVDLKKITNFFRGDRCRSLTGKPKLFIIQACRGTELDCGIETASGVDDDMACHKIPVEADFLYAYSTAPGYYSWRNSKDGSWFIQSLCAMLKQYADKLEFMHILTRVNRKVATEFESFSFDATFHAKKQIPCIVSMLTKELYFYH
#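 assay system = Procaspase-3 D3A mutant | signal = absorbance at 405 nm, 0 and 120 min | times = 1 h preincubation plus 2 h reaction at 25 °C | repeats = single replicate | read-out = % activation between DMSO and enzyme-spiked controls | medium = Zinc-free HEPES saline buffer with Triton X-100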
# FXN GAA850 act: frataxin GAA850 promoter activation; activation, % at 6 µM; AID 540364; 0.56% of 360,000 active; HEK293 lucGAA850 FXN promoter luciferase reporter, 24 h; percent of 10 µM SAHA response;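 active means activation above the average of all compounds screened plus 3 SD, cutoff fixed separately per campaign, cut at about 7.5% in these data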;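 further: 0% = DMSO wells and 100% = 10 µM SAHA wells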
# procasp7 counter: counter-screen for procaspase-3 activators: activators of human procaspase-7 | P55210 | recombinant procaspase-7, Ac-DEVD-pNA absorbance 405 nm; D23A/D198A/D206A triple mutant, cannot self-cleave; scale: DMSO 0, 5 µM enzyme 100 | activation, % at 8.5 µM | 0.093% of 330,000 active;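 active means percent activation above the screen-wide mean plus 3 SD, cut at about 25% in these data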
# Target sequence (P55210 whole entry D23A/D198A/D206A): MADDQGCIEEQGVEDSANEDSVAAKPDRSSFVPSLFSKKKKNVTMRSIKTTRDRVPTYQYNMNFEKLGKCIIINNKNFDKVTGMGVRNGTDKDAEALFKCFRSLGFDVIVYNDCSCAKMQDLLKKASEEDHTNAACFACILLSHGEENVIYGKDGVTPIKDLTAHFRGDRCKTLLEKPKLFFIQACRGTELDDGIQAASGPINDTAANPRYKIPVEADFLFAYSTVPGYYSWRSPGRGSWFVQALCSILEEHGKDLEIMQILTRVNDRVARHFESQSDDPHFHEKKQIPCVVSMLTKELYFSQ
#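 Material: Procaspase-7 triple mutant (PC-7 D3A) | Quantity: 2 µM procaspase-7 mutant as dispensed | Reagent: DEVD-pNA substrate | Times: 1 h preincubation, 2 h reaction | Technique: 405 nm absorbance of p-nitroaniline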
# GAA30 FXN cntr: counter-screen for GAA850 frataxin promoter activators: GAA30 promoter activation. shares compounds with FXN GAA850 act. HEK293 lucGAA30 FXN promoter luciferase, 24 h; DMSO = 0%, 5 µM ipriflavone = 100%. 66% of 1,900 active. activation, % at 6 µM;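 active means mean activation above the mean of solvent-only control wells plus 3 SD, cut at about 22% in these data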;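 further: counterscreen of GAA850 promoter hits where activity marks nonselective or luminescence artifacts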
# FXN GAA850 conf: GAA850 FXN promoter activation confirmation; activation, % at 6 µM; 86% of 1,900 active; shares compounds with FXN GAA850 act; HEK293 lucGAA850 FXN promoter luciferase reporter, 24 h; 100% = activation by SAHA;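 active means mean activation above a set limit taken from the primary screen, cut at about 8% in these data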;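 further: 0% = DMSO wells and 100% = 10 µM SAHA wells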
# Numbers without * were called inactive; . = no result shown. Most compounds without a hit are left out; they make up all but 0.7% or so of the library.
SMILES,proCasp3 act,FXN GAA850 act,procasp7 counter,GAA30 FXN cntr,FXN GAA850 conf
CC[C@@]12C(=O)N(c3cccc(Br)c3)C(=O)N1[C@H](c1ccc(Cl)cc1)[C@@H]1C(=O)N(C3CCCCC3)C(=O)[C@@H]12,9,11*,-2,6,15*
CCc1nc2ccc(C(=O)Nc3cccc(OCC(=O)N(C)C)c3)cn2c1N(C)C(=O)c1cccc(OC)c1,.,1,.,.,.
CCN(CC)S(=O)(=O)c1cc(NC(=O)CSCc2c(C)noc2C)ccc1C,9,8.4*,7,10,8.2*
CCC(C)[C@H](NS(=O)(=O)c1ccc(C)cc1)C(=O)N1CCC(C(=O)N2CCC(C(N)=O)CC2)CC1 (stereo partly specified),-5,19*,-4,22,6
CCN(CC)S(=O)(=O)c1ccc(N2CCCC2)c(NC(=O)Cc2cc(OC)c(OC)c(OC)c2)c1,4,8.4*,-1,32*,8.4*
O=C(NCCc1cccnc1)C1CCC(=O)N(CCc2cccc(F)c2)C1 (stereo unspecified),.,1,.,.,.
Cc1ccc(CN2CC(=O)N3[C@H]4c5cc(Cl)ccc5OC[C@@H]4[C@H](c4ccccc4)[C@]3(C)C2=O)cc1,6,1,4,.,.
COc1cc(C(=O)Nc2nc3ccccc3[nH]2)ccc1OC(F)F,-1,9.6*,-8,86*,36*
CCn1cc(/C=C(\NC(=O)c2cc(OC)c(OC)c(OC)c2)C(=O)N2CCOCC2)c2ccccc21,.,-3,.,.,.
c1ccc(-c2csc(-c3cccnc3)n2)cc1,-7,2,2,.,.
COc1ccccc1Nc1nc2ccc(C)cc2cc1C#N,16,5,6,.,.
Cc1cc(F)ccc1-c1cc(C(=O)NC(C)C)[nH]n1,.,1,.,.,.
CCOC(=O)c1cnc(Nc2nc3ccccc3o2)nc1CSc1ncccn1,-14,.,-11,.,.
COC(=O)c1ccc(N2C(=O)CC(N3CCN(C(=O)c4ccco4)CC3)C2=O)cc1 (stereo unspecified),4,11*,-3,16,8.2*
Clc1ccc(-c2cnc3cccnn23)cc1,.,9.0*,.,38*,15*
Cc1c(OC(C)C(=O)NCC2CCC(C(=O)O)CC2)ccc2c(-c3ccccc3)cc(=O)oc12 (stereo unspecified),-1,1,-3,.,.
C=CCn1c(-c2cccs2)nc2ccccc21,0,0,16,.,.
COc1cccc([C@@H]2CC=C(C(=O)O)[C@H](c3ccc(Br)cc3)N2S(=O)(=O)c2ccc(C)cc2)c1,0,-2,1,.,.
COc1ccccc1-c1cc(C(F)(F)F)nc(S(=O)(=O)CCCC(=O)O)n1,0,0,-2,.,.
CCc1ccc2c(c1)NC(=O)C2(C)Cc1ccc(C(F)(F)F)o1 (stereo unspecified),.,0,.,.,.
O=S(=O)(Nc1ccc(N2CCCCC2)cc1)c1cccc2cccnc12,-1,8.0*,-2,19,7
CCOC(=O)Nc1ccc2c(C)cc(=O)oc2c1,4,4,-6,.,.
Cc1ccc(C(=O)NC2CCN(CC(=O)NC3CCC(C)CC3)CC2)cc1 (stereo unspecified),1,0,6,.,.
CCCNS(=O)(=O)c1cccc2cccnc12,0,3,10,.,.
CC(OC(=O)CCNS(=O)(=O)c1cccs1)C(=O)Nc1ccc(S(N)(=O)=O)cc1 (stereo unspecified),1,0,5,.,.
SMILES,proCasp3 act,FXN GAA850 act,procasp7 counter,GAA30 FXN cntr,FXN GAA850 conf
O=C1CCCc2nc(N3CCN(C(=O)c4ccco4)CC3)ncc21,4,5,2,.,.
O=C(Nc1ccccc1)[C@@H]1CCCN1S(=O)(=O)c1ccc(Cl)cc1,-5,0,4,.,.
COC(=O)C1=C(C)N=C2SCCC(=O)N2C1/C=C/c1ccccc1 (stereo unspecified),4,8.0*,-1,6,5
CCC(C)Oc1cc(-c2ccnc(Nc3cccc(Cl)c3)n2)ccn1 (stereo unspecified),-1,22*,-3,40*,82*
CCCCCN(C(=O)CCC(=O)OCc1ccc(C(C)C)cc1)c1c(N)n(CCCC)c(=O)[nH]c1=O,2,0,5,.,.
O=C(CN(c1ccccc1)S(=O)(=O)c1ccccc1[N+](=O)[O-])Nc1ccccc1C(=O)N1CCOCC1,5,0,-7,.,.
CN(C)c1ccc(O)c2c1CC1CC3[C@@H](N(C)C)C(=O)C(C(N)=O)C(=O)[C@]3(O)C(=O)C1C2=O (stereo partly specified),13,11*,10,35*,11*
CS(=O)(=O)Nc1cc2c3c(c1)CCC(=O)N3CCC2,-17,1,-10,.,.
Cc1nnsc1C(=O)Nc1ccc(S(=O)(=O)N2CCC(C)CC2)cc1,-1,0,3,.,.
O=C(NC(=S)Nc1ccc(NC(=O)c2cccs2)cc1)c1cc2ccccc2o1,4,-2,0,.,.
CC(=O)Nc1c2c(nn1-c1ccc(Cl)cc1)CSC2,9,3,2,.,.
COc1ccccc1C(=O)NCCC(=O)NCCC12CC3CC(CC(C3)C1)C2,4,8.1*,-5,21,14*
COc1ccc(CCN2C(=O)CCC2(C)C(=O)NC2CCCC2)cc1OC (stereo unspecified),-4,1,3,.,.
COC(=O)c1ccc(C2/C(=C(/O)c3ccc4c(c3)CC(C)O4)C(=O)C(=O)N2Cc2ccncc2)cc1 (stereo unspecified),-3,-2,-22,.,.
COc1ccc(-c2nc(-c3ccc(O)cc3O)cs2)cc1OC,.,8.7*,.,75*,36*
CCOC(=O)NC(=O)/C(C#N)=C\Nc1ccc(Cl)cc1Cl,2,8.3*,6,22,5
CCN1C(=O)[C@H]2[C@@H](c3ccc(C)cc3)N3C(=O)N(c4cccc(Cl)c4)C(=O)[C@@]3(Cc3ccc(Cl)cc3)[C@H]2C1=O,7,1,-6,.,.
Nc1ncnc2c1ncn2C1O[C@H](CO)[C@@H](O)[C@@H]1O (stereo partly specified),-7,0,7,.,.
COc1cc(CNc2ccc3[nH]c(=O)[nH]c3c2)ccc1OCc1ccc(C)cc1,.,9.0*,.,74*,30*
CCOc1ccc(NC(=O)CN(c2ccc(OC)c(OC)c2)S(=O)(=O)c2ccc(C)cc2)cc1,3,2,3,.,.
Cc1nnc(NC(=O)c2sc3ccccc3c2Cl)s1,-4,4,4,.,.
CN(C)S(=O)(=O)c1ccc(N2CCCC2)c(C(=O)Nc2ccc(F)cc2F)c1,-11,1,-9,.,.
COc1cc(C(=O)OCC(=O)c2cc(C)n(C)c2C)cc(OC)c1OC,-2,-3,-8,.,.
CCOCCCNC(=O)c1cn(C)c2ccc(S(=O)(=O)N3CCCC3)cc2c1=O,1,-2,7,.,.
CCOC(=O)C/C(=N\Nc1ncnc2ccccc12)c1ccccc1,-41,8.3*,-13,84*,35*
NS(=O)(=O)c1ccc(CCNC(=O)c2cc3ccccc3s2)cc1,5,-2,-7,.,.
